Test results as given in ChEMBL document CHEMBL4219103, “Design and synthesis of 1,4-substituted 1H-1,2,3-triazolo-quinazolin-4(3H)-ones by Huisgen 1,3-dipolar cycloaddition with PI3Kγ isoform selective activity” (Bioorg Med Chem Lett, 2018).
The source made the active and inactive calls. The rule behind the calls is not given here.

Columns and labels:
[1] = tested on: HL-60; test: Antiproliferative activity against human HL60 cells after 24 to 48 hrs by MTT assay; format: functional, cell-based
[2] = tested on: COLO 205; test: Antiproliferative activity against human COLO205 cells after 24 to 48 hrs by MTT assay; format: functional, cell-based
[3] = tested on: HCT-116; test: Antiproliferative activity against human HCT116 cells after 24 to 48 hrs by MTT assay; format: functional, cell-based
[4] = tested on: MCF7; test: Antiproliferative activity against human MCF7 cells after 24 to 48 hrs by MTT assay; format: functional, cell-based
[5] = tested on: A549; test: Antiproliferative activity against human A549 cells after 24 to 48 hrs by MTT assay; format: functional, cell-based
[6] = Antiproliferative activity against human FR2 cells after 24 to 48 hrs by MTT assay; format: cell-based
[7] = tested on: HL-60; test: Downregulation of p110gamma protein expression levels in human HL60 cells at 1 uM after 2 hrs by Western blot analysis relative to control; format: functional
Method in brief: (§1)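 HL-60 cells were exposed to test agent at 1 µM for short time intervals, including 2 h. Expression of the p110α, p110β, p110δ and p110γ isoforms was then assessed by western blotting. p110γ blots were also quantified by densitometry at each time point.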

[8] = tested on: HL-60; test: Downregulation of p110alpha protein expression levels in human HL60 cells at 1 uM after 2 hrs by Western blot analysis; format: functional, cell-based; method in brief: as §1
[9] = tested on: HL-60; test: Downregulation of p110beta protein expression levels in human HL60 cells at 1 uM after 2 hrs by Western blot analysis; format: functional, cell-based; method in brief: as §1
[10] = tested on: HL-60; test: Downregulation of p110delta protein expression levels in human HL60 cells at 1 uM after 2 hrs by Western blot analysis; format: functional, cell-based; method in brief: as §1
[11] = organism: Homo sapiens; test: Selectivity index, ratio of IC50 for PI3K-delta (unknown origin) to IC50 for PI3K-gamma (unknown origin)
[12] = molecular target: Phosphatidylinositol 4,5-bisphosphate 3-kinase catalytic subunit alpha isoform (Homo sapiens, UniProt P42336); test: Inhibition of PI3K-alpha (unknown origin) by cell free biochemical assay
Sequence of Phosphatidylinositol 4,5-bisphosphate 3-kinase catalytic subunit alpha isoform (P42336 whole entry, canonical isoform): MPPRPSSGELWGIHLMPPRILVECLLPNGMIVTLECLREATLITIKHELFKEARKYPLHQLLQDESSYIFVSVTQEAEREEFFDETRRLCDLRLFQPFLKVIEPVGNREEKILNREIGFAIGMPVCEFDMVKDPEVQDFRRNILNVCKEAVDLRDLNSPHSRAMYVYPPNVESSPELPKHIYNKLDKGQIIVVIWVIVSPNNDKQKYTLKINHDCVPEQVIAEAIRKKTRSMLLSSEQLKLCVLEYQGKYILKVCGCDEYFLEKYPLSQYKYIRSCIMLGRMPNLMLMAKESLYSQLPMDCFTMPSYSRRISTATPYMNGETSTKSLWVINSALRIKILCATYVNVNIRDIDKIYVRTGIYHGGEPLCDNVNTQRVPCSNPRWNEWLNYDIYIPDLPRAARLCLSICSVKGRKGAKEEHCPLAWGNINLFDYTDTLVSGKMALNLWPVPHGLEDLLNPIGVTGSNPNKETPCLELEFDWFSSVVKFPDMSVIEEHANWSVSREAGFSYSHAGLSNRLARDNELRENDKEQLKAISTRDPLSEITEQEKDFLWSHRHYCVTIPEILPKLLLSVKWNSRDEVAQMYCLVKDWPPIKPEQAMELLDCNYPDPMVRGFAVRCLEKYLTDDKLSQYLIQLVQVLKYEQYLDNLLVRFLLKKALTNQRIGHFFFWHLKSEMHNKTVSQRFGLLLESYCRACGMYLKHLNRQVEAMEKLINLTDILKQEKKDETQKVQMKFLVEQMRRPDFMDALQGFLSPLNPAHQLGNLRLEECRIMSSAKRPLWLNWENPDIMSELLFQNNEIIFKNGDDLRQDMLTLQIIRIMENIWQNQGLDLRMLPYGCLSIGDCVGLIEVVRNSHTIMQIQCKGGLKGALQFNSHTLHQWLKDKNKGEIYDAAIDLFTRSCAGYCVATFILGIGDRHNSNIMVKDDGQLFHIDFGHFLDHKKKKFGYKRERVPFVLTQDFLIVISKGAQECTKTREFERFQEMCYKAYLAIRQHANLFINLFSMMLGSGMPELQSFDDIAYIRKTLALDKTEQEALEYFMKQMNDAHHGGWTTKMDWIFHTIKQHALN

[13] = molecular target: Phosphatidylinositol 4,5-bisphosphate 3-kinase catalytic subunit beta isoform (Homo sapiens, UniProt P42338); test: Inhibition of PI3K-beta (unknown origin) by cell free biochemical assay
Sequence of Phosphatidylinositol 4,5-bisphosphate 3-kinase catalytic subunit beta isoform (P42338 whole entry, canonical isoform): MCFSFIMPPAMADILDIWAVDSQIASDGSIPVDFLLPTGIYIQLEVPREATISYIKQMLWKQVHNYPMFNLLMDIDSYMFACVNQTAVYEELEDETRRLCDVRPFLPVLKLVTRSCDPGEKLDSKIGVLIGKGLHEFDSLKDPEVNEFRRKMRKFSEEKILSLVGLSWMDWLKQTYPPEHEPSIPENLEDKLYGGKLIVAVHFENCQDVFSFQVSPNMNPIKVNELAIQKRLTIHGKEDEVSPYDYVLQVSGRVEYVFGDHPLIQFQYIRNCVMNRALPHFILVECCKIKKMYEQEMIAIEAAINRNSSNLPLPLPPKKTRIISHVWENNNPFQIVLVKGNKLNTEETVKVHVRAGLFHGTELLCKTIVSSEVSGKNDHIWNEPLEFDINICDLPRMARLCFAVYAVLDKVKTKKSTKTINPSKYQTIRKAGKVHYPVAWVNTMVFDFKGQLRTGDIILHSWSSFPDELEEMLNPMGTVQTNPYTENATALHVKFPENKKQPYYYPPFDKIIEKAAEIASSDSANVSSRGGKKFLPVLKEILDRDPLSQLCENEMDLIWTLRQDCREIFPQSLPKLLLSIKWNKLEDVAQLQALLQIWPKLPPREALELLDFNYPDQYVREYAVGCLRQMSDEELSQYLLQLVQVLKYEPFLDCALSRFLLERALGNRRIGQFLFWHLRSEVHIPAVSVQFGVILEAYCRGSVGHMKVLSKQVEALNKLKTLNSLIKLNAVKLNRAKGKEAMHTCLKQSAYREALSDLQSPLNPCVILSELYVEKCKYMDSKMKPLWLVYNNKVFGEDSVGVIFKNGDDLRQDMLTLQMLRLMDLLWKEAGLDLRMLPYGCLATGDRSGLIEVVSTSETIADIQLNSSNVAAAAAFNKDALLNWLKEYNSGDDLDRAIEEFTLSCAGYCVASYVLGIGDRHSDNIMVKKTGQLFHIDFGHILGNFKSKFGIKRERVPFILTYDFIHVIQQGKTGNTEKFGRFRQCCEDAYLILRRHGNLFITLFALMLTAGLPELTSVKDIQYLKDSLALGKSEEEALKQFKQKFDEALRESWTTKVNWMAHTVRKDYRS

[14] = molecular target: Phosphatidylinositol 4,5-bisphosphate 3-kinase catalytic subunit gamma isoform (Homo sapiens, UniProt P48736); test: Inhibition of PI3K-gamma (unknown origin) by cell free biochemical assay
Sequence of Phosphatidylinositol 4,5-bisphosphate 3-kinase catalytic subunit gamma isoform (P48736 whole entry, canonical isoform): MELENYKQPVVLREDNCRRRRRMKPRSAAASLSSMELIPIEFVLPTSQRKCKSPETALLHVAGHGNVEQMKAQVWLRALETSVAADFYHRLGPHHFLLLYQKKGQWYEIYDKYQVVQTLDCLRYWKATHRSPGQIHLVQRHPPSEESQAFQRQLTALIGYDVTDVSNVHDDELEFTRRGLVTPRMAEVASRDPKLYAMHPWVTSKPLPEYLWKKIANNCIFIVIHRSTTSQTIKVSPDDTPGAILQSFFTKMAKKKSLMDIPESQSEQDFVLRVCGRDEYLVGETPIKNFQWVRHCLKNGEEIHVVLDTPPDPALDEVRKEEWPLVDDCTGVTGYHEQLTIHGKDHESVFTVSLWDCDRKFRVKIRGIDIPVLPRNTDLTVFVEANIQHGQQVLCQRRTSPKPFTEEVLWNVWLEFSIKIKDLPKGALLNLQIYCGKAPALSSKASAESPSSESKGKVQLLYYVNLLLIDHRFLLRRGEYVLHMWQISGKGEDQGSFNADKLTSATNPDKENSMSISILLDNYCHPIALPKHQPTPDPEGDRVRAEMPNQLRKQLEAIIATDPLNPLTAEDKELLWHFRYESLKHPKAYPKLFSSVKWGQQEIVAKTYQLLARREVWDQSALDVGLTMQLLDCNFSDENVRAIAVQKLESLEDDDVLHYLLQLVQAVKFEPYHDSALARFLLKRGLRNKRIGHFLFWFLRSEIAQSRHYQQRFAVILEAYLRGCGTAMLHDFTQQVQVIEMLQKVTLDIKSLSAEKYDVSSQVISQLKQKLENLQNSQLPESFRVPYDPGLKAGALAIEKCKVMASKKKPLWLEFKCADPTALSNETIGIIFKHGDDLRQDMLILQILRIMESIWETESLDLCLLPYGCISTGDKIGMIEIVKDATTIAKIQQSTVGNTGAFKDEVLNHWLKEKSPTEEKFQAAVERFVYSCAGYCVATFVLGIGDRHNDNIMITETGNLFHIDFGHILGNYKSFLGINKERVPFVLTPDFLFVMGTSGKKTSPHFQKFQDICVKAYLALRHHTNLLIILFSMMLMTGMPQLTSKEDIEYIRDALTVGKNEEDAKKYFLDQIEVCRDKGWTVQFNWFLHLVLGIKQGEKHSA

[15] = molecular target: T1, Phosphatidylinositol 4,5-bisphosphate 3-kinase catalytic subunit delta isoform (Homo sapiens, UniProt O00329); test: Inhibition of PI3K-delta (unknown origin) by cell free biochemical assay
T1 sequence (O00329 whole entry): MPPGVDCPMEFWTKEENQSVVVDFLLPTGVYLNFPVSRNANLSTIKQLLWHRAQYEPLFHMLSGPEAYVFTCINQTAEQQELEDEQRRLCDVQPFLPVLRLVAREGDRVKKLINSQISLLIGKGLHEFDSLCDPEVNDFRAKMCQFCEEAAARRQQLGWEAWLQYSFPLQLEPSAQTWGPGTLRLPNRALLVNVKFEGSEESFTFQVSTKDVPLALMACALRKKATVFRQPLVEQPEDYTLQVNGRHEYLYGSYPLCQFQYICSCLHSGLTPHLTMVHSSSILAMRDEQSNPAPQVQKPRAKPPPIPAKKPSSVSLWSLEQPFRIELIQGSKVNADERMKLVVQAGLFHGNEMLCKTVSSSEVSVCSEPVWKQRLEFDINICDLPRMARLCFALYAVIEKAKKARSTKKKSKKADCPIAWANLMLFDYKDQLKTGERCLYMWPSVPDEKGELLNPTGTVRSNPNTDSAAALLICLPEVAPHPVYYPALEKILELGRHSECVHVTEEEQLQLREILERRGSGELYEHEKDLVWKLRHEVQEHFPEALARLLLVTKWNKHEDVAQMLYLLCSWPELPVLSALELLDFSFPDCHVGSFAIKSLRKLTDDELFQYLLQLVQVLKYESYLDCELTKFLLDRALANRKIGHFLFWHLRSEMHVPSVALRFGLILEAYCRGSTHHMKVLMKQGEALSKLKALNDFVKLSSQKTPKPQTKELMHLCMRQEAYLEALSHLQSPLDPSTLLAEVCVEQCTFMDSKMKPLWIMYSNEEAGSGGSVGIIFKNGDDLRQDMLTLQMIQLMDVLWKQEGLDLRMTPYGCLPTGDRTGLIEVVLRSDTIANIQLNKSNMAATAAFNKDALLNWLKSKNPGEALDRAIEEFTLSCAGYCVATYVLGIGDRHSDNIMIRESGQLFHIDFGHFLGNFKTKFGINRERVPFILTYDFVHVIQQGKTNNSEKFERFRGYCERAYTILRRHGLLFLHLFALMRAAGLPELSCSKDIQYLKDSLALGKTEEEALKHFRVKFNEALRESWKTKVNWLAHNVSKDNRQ

Structure (SMILES) | IC50 [1] [µM] | IC50 [2] [µM] | IC50 [3] [µM] | IC50 [4] [µM] | IC50 [5] [µM] | Ratio IC50 [11] | IC50 [12] [µM] | IC50 [13] [µM] | IC50 [14] [µM] | IC50 [15] [µM] | IC50 [6] [µM] | Activity [7] [%] | Activity [8] | Activity [9] | Activity [10]
Cc1ccccc1-n1c(Cn2cc(-c3ccc(OC(F)(F)F)cc3)nn2)nc2cccc(C)c2c1=O | > 10 | > 10 | > 10 | > 10 | > 10 |  |  |  |  |  | > 10 |  |  |  | 
COc1ccc(-c2cn(Cc3nc4cccc(C)c4c(=O)n3-c3ccccc3C(F)(F)F)nn2)c(C)c1 | > 10 | > 10 | > 10 | > 10 | > 10 |  |  |  |  |  | > 10 |  |  |  | 
Cc1ccccc1-n1c(Cn2cc(-c3ccccc3F)nn2)nc2ccccc2c1=O | > 10 | > 10 | > 10 | > 10 | > 10 |  |  |  |  |  | > 10 |  |  |  | 
Cc1ccccc1-n1c(Cn2cc(-c3ccccc3)nn2)nc2ccccc2c1=O | > 10 | > 10 | > 10 | > 10 | > 10 |  |  |  |  |  | > 10 |  |  |  | 
COc1ccc(S(=O)(=O)NCc2cn(Cc3nc4ccccc4c(=O)n3-c3ccccc3C)nn2)cc1 | > 10 | > 10 | > 10 | > 10 | > 10 |  |  |  |  |  | > 10 |  |  |  | 
Cc1cccc(OCc2cn(Cc3nc4ccccc4c(=O)n3-c3ccccc3C)nn2)c1 | > 10 | > 10 | > 10 | > 10 | > 10 |  |  |  |  |  | > 10 |  |  |  | 
Cc1ccccc1-n1c(Cn2cc(-c3ccc(Br)cc3)nn2)nc2cccc(C)c2c1=O | > 10 | > 10 | > 10 | > 10 | > 10 |  |  |  |  |  | > 10 |  |  |  | 
Cc1ccccc1-n1c(Cn2cc(COc3cccc(F)c3)nn2)nc2ccccc2c1=O | > 10 | > 10 | > 10 | > 10 | > 10 |  |  |  |  |  | > 10 |  |  |  | 
Cc1ccc(-c2cn(Cc3nc4cccc(C)c4c(=O)n3-c3ccccc3C)nn2)cc1 | > 10 | > 10 | > 10 | > 10 | > 10 |  |  |  |  |  | > 10 |  |  |  | 
Cc1ccccc1-n1c(Cn2cc(-c3cc(C(F)(F)F)cc(C(F)(F)F)c3)nn2)nc2ccccc2c1=O | > 10 | > 10 | > 10 | > 10 | > 10 |  |  |  |  |  | > 10 |  |  |  | 
Cc1cccc2nc(Cn3cc(-c4ccccc4)nn3)n(-c3ccccc3C(F)(F)F)c(=O)c12 | > 10 | > 10 | > 10 | > 10 | > 10 |  |  |  |  |  | > 10 |  |  |  | 
COc1ccc(OCc2cn(Cc3nc4ccccc4c(=O)n3-c3ccccc3C)nn2)cc1 | > 10 | > 10 | > 10 | > 10 | > 10 |  |  |  |  |  | > 10 |  |  |  | 
Cc1ccccc1-n1c(Cn2cc(-c3cccnc3)nn2)nc2cccc(C)c2c1=O | > 10 | > 10 | > 10 | > 10 | > 10 |  |  |  |  |  | > 10 |  |  |  | 
Cc1ccccc1-n1c(Cn2cc(-c3ccccc3C(F)(F)F)nn2)nc2cccc(C)c2c1=O | > 10 | > 10 | > 10 | > 10 | > 10 |  |  |  |  |  | > 10 |  |  |  | 
Cc1ccccc1-n1c(Cn2cnc3c(N)ncnc32)nc2cccc(C)c2c1=O | 1 | > 10 | > 10 | > 10 | > 10 |  |  |  |  |  | > 10 |  |  |  | 
Cc1ccccc1-n1c(Cn2cc(-c3ccc(-c4ccccc4)cc3)nn2)nc2cccc(C)c2c1=O | > 10 | > 10 | > 10 | > 10 | > 10 |  |  |  |  |  | > 10 |  |  |  | 

More lines, main results first:

IC50 [1] [µM] | IC50 [2] [µM] | IC50 [3] [µM] | IC50 [4] [µM] | IC50 [5] [µM] | Ratio IC50 [11] | IC50 [12] [µM] | IC50 [13] [µM] | IC50 [14] [µM] | IC50 [15] [µM] | Structure (SMILES) | IC50 [6] [µM] | Activity [7] [%] | Activity [8] | Activity [9] | Activity [10]
> 10 | > 10 | > 10 | > 10 | > 10 |  |  |  |  |  | Cc1cccc2nc(Cn3cc(-c4cccnc4)nn3)n(-c3ccccc3C(F)(F)F)c(=O)c12 | > 10 |  |  |  | 
> 10 | > 10 | > 10 | > 10 | > 10 |  |  |  |  |  | Cc1ccccc1-n1c(Cn2cc(CNS(=O)(=O)c3ccccc3)nn2)nc2cccc(C)c2c1=O | > 10 |  |  |  | 
> 10 | > 10 | > 10 | > 10 | > 10 |  |  |  |  |  | Cc1ccccc1-n1c(Cn2cc(CNS(=O)(=O)c3ccc(F)cc3F)nn2)nc2cccc(C)c2c1=O | > 10 |  |  |  | 
> 10 | > 10 | > 10 | > 10 | > 10 |  |  |  |  |  | Cc1ccccc1-n1c(Cn2cc(-c3ccccc3F)nn2)nc2cccc(C)c2c1=O | > 10 |  |  |  | 
> 10 | > 10 | > 10 | > 10 | > 10 |  |  |  |  |  | Cc1cc(OCc2cn(Cc3nc4cccc(C)c4c(=O)n3-c3ccccc3C)nn2)ccc1Cl | > 10 |  |  |  | 
> 10 | > 10 | > 10 | > 10 | > 10 |  |  |  |  |  | Cc1ccccc1-n1c(Cn2cc(-c3ccc(Br)cc3)nn2)nc2ccccc2c1=O | > 10 |  |  |  | 
> 10 | > 10 | > 10 | > 10 | > 10 |  |  |  |  |  | Cc1ccccc1-n1c(Cn2cc(-c3ccccc3C(F)(F)F)nn2)nc2ccccc2c1=O | > 10 |  |  |  | 
> 10 | > 10 | > 10 | > 10 | > 10 |  |  |  |  |  | Cc1ccccc1-n1c(Cn2cc(-c3ccc(-c4ccccc4)cc3)nn2)nc2ccccc2c1=O | > 10 |  |  |  | 
> 10 | > 10 | > 10 | > 10 | > 10 |  |  |  |  |  | Cc1ccc(NCc2cn(Cc3nc4cccc(C)c4c(=O)n3-c3ccccc3C(F)(F)F)nn2)cc1C | > 10 |  |  |  | 
1 | > 10 | > 10 | > 10 | > 10 | 5 | 250 | 430 | 1 | 5 | Cc1ccccc1-n1c(Cn2cc(-c3ccccc3)nn2)nc2cccc(C)c2c1=O | > 10 | >50 | inactive | inactive | inactive
1 | > 10 | > 10 | > 10 | > 10 | 3 | 290 | 355 | 3 | 10 | COc1ccc(-c2cn(Cc3nc4cccc(C)c4c(=O)n3-c3ccccc3C)nn2)c(C)c1 | > 10 | >50 | inactive | inactive | inactive
